Measured values as given in ChEMBL document CHEMBL1146579, “Antifungal agents from the roots of Cudrania cochinchinensis against Candida, Cryptococcus, and Aspergillus species” (2003).
Converted amounts (≈) assume the structure as drawn.

Legend:
Aspergillus nidulans = assay: Antifungal activity against Aspergillus nidulans IFM 5396 after 48 to 96 hrs by broth microdilution method; assay type: functional
Outline: (§1)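 Broth microdilution followed NCCLS with slight modification, giving MIC. Compounds were dissolved in DMSO as a 12.8 mg/mL stock and diluted in RPMI-1640, with final solvent below 1%. Yeasts were kept on modified Sabouraud dextrose agar or potato dextrose agar slants, and filamentous fungi on potato dextrose agar.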

Cryptococcus neoformans = assay: Antifungal activity against Cryptococcus neoformans ATCC 90112 after 48 to 96 hrs by broth microdilution method; assay type: functional
Outline: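 Broth microdilution followed NCCLS with slight modification, giving MIC. Yeasts were kept on modified Sabouraud dextrose agar or potato dextrose agar slants, and filamentous fungi on potato dextrose agar.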

Aspergillus fumigatus [1] = assay: Antifungal activity against Aspergillus fumigatus IFM 41374 after 48 to 96 hrs by broth microdilution method; assay type: functional; outline: as §1
Candida parapsilosis = assay: Antifungal activity against Candida parapsilosis ATCC 22019 after 48 to 96 hrs by broth microdilution method; assay type: functional; conditions: Lodderomyces parapsilosis; outline: as §1
Nakaseomyces glabratus = assay: Antifungal activity against Candida glabrata ATCC 90030 after 48 to 96 hrs by broth microdilution method; assay type: functional; outline: as §1
Aspergillus fumigatus [2] = assay: Antifungal activity against Aspergillus fumigatus IFM 41236 after 48 to 96 hrs by broth microdilution method; assay type: functional; outline: as §1
Candida albicans [3] = assay: Antifungal activity against Candida albicans ATCC 90028 after 48 to 96 hrs by broth microdilution method; assay type: functional; outline: as §1
Pichia kudriavzevii = assay: Antifungal activity against Candida krusei ATCC 6258 after 48 to 96 hrs by broth microdilution method; assay type: functional; outline: as §1
Candida albicans [4] = assay: Antifungal activity against Candida albicans ATCC 90028 after 48 hrs by disk diffusion assay; assay type: functional
Outline: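 Pure compounds were dissolved in MeOH at 10 mg/mL, about 0.4 mg absorbed per 8 mm paper disk, then air-dried. Plates of Yeast Morphology Agar were incubated 48 h at 30 °C, and the diameter of the inhibition zone was measured.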

Candida albicans [5] = assay: Antifungal activity against Candida albicans ATCC 90028 at 100 ug/mL after 48 hrs by disk diffusion assay; assay type: functional; conditions: ATCC 90028, 48 h, read-out: IZ
Outline: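 The 8 mm paper disk was dipped in the solution and air-dried. C. albicans ATCC 90028, preincubated in YPD broth, was the inoculum on Yeast Morphology Agar, incubated 48 h at 30 °C. Read-out was the diameter of the inhibition zone.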

Candida albicans [6] = assay: microbe, parasite or virus in culture; conditions: ATCC 90028, 48 h, read-out: IZ

Structure (SMILES)	MIC (Aspergillus nidulans) [µg/mL]	MIC (Cryptococcus neoformans) [µg/mL]	MIC (Aspergillus fumigatus [1]) [µg/mL]	MIC (Candida parapsilosis) [µg/mL]	MIC (Nakaseomyces glabratus) [µg/mL]	MIC (Aspergillus fumigatus [2]) [µg/mL]	MIC (Candida albicans [3]) [µg/mL]	MIC (Pichia kudriavzevii) [µg/mL]	inhibition zone (IZ) (Candida albicans [4]) [mm]	zone of inhibition at 100 µg/mL (Candida albicans [5]) [mm]	zone of inhibition at 10 µg/mL (Candida albicans [6]) [mm]
CC1(C)C=Cc2c(cc3oc4c(O)cccc4c(=O)c3c2O)O1	> 128	32 (≈ 103 µM)	> 128	> 128	> 128	> 128	> 128	> 128	–	–	–
CC(C)=CCc1c(O)cc2oc3ccc(O)cc3c(=O)c2c1O	> 128	128 (≈ 410 µM)	> 128	> 128	> 128	> 128	> 128	> 128	9	–	–
COc1cc(-c2coc3cc(O)cc(O)c3c2=O)ccc1O [3'-O-METHYLOROBOL]	> 128	> 128	> 128	> 128	> 128	> 128	> 128	> 128	–	–	–
C[C@@H]1[C@H](O)[C@@H](C)/C=C/C=C/C=C/C=C/C=C/C=C/C=C/[C@H](O[C@@H]2O[C@H](C)[C@@H](O)[C@H](N)[C@@H]2O)C[C@@H]2O[C@](O)(C[C@@H](O)C[C@@H](O)[C@H](O)CC[C@@H](O)C[C@@H](O)CC(=O)O[C@H]1C)C[C@H](O)[C@H]2C(=O)O [AMPHOTERICIN B]	2 (≈ 2.16 µM)	–	1 (≈ 1.08 µM)	2 (≈ 2.16 µM)	1 (≈ 1.08 µM)	1 (≈ 1.08 µM)	2 (≈ 2.16 µM)	2 (≈ 2.16 µM)	22	18	–
CC(C)=CCc1c(O)cc2c(c1O)C(=O)CC(c1ccc(O)cc1O)O2 (stereo not drawn) [CUDRAFLAVANONE B]	64 (≈ 180 µM)	32 (≈ 89.8 µM)	64 (≈ 180 µM)	128 (≈ 359 µM)	128 (≈ 359 µM)	64 (≈ 180 µM)	64 (≈ 180 µM)	64 (≈ 180 µM)	9	–	–
COc1cc(O)c(C(=O)c2cccc(O)c2CC=C(C)C)c(O)c1 [CUDRANONE]	16 (≈ 48.7 µM)	> 128	32 (≈ 97.5 µM)	> 128	> 128	16 (≈ 48.7 µM)	> 128	> 128	9	–	–
CC(C)=CCc1cc(C(=O)c2cccc(O)c2CC=C(C)C)c(O)cc1O [CUDRAPHENONE B]	8 (≈ 21.8 µM)	4 (≈ 10.9 µM)	8 (≈ 21.8 µM)	> 128	16 (≈ 43.7 µM)	4 (≈ 10.9 µM)	16 (≈ 43.7 µM)	16 (≈ 43.7 µM)	–	–	–
CC(C)=CCc1c(O)cccc1C(=O)c1c(O)cc(O)c2c1OC(C)(C)C=C2 [CUDRAPHENONE C]	32 (≈ 84.1 µM)	16 (≈ 42.1 µM)	16 (≈ 42.1 µM)	> 128	> 128	8 (≈ 21 µM)	64 (≈ 168 µM)	64 (≈ 168 µM)	10	–	–
CC(C)=CCc1c(O)cccc1C(=O)c1c(O)cc(O)c(CC=C(C)C)c1O [CUDRAPHENONE D]	16 (≈ 41.8 µM)	2 (≈ 5.23 µM)	8 (≈ 20.9 µM)	64 (≈ 167 µM)	32 (≈ 83.7 µM)	4 (≈ 10.5 µM)	16 (≈ 41.8 µM)	8 (≈ 20.9 µM)	11	–	–
C=CC(C)(C)c1c(O)cc2oc3c(O)c(O)ccc3c(=O)c2c1O [CUDRAXANTHONE S]	4 (≈ 12.2 µM)	2 (≈ 6.09 µM)	4 (≈ 12.2 µM)	> 128	4 (≈ 12.2 µM)	4 (≈ 12.2 µM)	16 (≈ 48.7 µM)	> 128	9	–	–
Clc1ccc(COC(Cn2ccnc2)c2ccc(Cl)cc2Cl)c(Cl)c1 (stereo not drawn) [MICONAZOLE]	0.25 (≈ 0.601 µM)	0.064 (≈ 0.154 µM)	0.5 (≈ 1.2 µM)	0.5 (≈ 1.2 µM)	0.5 (≈ 1.2 µM)	0.5 (≈ 1.2 µM)	1 (≈ 2.4 µM)	1 (≈ 2.4 µM)	14	–	15
CC(C)=CCc1c(O)cc(O)c2c1OC(c1ccc(O)cc1)CC2=O (stereo not drawn) [SOPHORAFLAVANONE B]	128 (≈ 376 µM)	64 (≈ 188 µM)	> 128	> 128	> 128	16 (≈ 47 µM)	64 (≈ 188 µM)	64 (≈ 188 µM)	–	–	–
CC1Oc2cc3oc4c(O)c(O)ccc4c(=O)c3c(O)c2C1(C)C (stereo not drawn) [TOXYLOXANTHONE C]	8 (≈ 24.4 µM)	8 (≈ 24.4 µM)	8 (≈ 24.4 µM)	> 128	8 (≈ 24.4 µM)	8 (≈ 24.4 µM)	> 128	> 128	9	–	–
CC(C)=CCc1c(O)cc2occ(-c3ccc(O)cc3)c(=O)c2c1O [WIGHTEONE]	2 (≈ 5.91 µM)	4 (≈ 11.8 µM)	4 (≈ 11.8 µM)	> 128	> 128	2 (≈ 5.91 µM)	16 (≈ 47.3 µM)	> 128	11	–	–
